Shown are actives, neighbours in structure and some others; about 2.3% of the full set was active somewhere.
ABCG2 inh: blocks JC-1 efflux by human ABCG2 transporter | Q9UNQ0 | IgMXP3 cells, flow cytometry | inhibition, % at 6.6 µM | 0.1% of 190,000 active | AID 1325;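 active = inhibition above 80%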
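System: two drug-resistant human cell lines, ABCG2 and ABCB1; controls: nicardipine high and DMSO low controls; times: 10 min exposure at 25 °C with rotation, no wash; detection: flow cytometry of retained JC-1 fluorescence; read-out basis: percent efflux inhibition, scaled nicardipine 100% to DMSO 0%; doses: one concentration, 6.6 µM final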
MEKK2 mut-MEK5: signal of MEK5 binding to mutant human MEKK2 PB1 domain. AID 1530. percent response, % at 10 µM. 0.35% of 290,000 active. bead flow cytometry, Alexa488-MEK5 binding to MEKK2 mutant; in the data active = percent response above about 24%, passing the limit was not always enough
MEKK2wt PB1 HTS: raises or lowers MEK5 binding to wildtype human MEKK2 PB1 domain; Q9Y2U5; bead flow cytometry, Alexa488-MEK5 binding to MEKK2 WT; actives lie on both sides; binding response (% of control), % at 10 µM; 1.1% of 290,000 active; AID 1531; in the data active = binding response below about 67% or above about 130%
MEKK3 PB1 HTS: modulators (inhibitors or enhancers) of MEK5 binding to human MEKK3 PB1 domain; binding response (% of control), % at 10 µM; 1.4% of 290,000 active; Q99759; bead-based flow cytometry, Alexa488-MEK5 binding to MEKK3; actives lie on both sides; 0 = blocked by unlabeled MEK5, 100 = vehicle; AID 1529;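 active = binding response more than 3 SD above or below the average of its plate-row segment, actives on both sides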;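 note: Alexa488 bead fluorescence after subtracting the streptavidin-only scavenger bead signal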
Target sequence (Q99759 whole entry, looked up, the tested form may be a part): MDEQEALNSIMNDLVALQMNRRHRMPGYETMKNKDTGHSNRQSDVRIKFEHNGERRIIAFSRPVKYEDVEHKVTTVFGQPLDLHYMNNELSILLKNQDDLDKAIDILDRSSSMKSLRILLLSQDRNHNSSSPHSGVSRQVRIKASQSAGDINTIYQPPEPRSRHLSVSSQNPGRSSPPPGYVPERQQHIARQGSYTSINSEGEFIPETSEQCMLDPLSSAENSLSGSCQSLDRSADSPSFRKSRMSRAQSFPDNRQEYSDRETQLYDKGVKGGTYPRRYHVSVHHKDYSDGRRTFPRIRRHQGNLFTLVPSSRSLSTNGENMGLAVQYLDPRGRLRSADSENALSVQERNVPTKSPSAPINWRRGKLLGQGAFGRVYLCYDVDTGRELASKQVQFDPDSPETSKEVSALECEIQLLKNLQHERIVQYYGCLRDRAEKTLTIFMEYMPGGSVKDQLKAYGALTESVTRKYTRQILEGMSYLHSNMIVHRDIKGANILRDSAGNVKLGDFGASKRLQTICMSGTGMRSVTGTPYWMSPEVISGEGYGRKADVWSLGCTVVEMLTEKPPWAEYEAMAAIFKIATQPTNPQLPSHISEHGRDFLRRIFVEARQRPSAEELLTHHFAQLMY
ABCB1 inh: inhibitors of human ABCB1 transporter, ABCG2 counter-screen; P08183; CCRF-Adr cells, JC-1 efflux, flow cytometry; inhibition, % at 6.6 µM; 0.067% of 190,000 active; AID 1326; in the data active = inhibition above about 40%;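 note: higher value means more JC-1 retained so stronger ABCB1 efflux block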
MEKK2wt confirm: raises or lowers MEK5 binding to wildtype human MEKK2, retest; shares compounds with MEKK3 PB1 HTS; bead flow cytometry, Alexa488-MEK5 binding to MEKK2 WT; actives lie on both sides; binding response (% of control), % at 10 µM; 2.4% of 5,900 active; AID 1892; in the data active = binding response below about 16% or above about 210%; inactive = in between
MEKK2mut-MEK5: signal of MEK5 binding to mutant human MEKK2, retest; bead flow cytometry, Alexa488-MEK5 binding to MEKK2 mutant; 2% of 5,900 active; shares compounds with MEKK3 PB1 HTS; percent response, % at 10 µM; AID 1893; in the data active = percent response mostly above about 71%, no sharp cut-off; inactive = mostly below about 38%;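 note: higher means compound restores mutant binding toward wildtype level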
MEKK3 confirm: MEKK3-MEK5 PB1 inhibition, single concentration confirmation; bead flow cytometry, Alexa488-MEK5 binding to MEKK3; hits give low values; shares compounds with MEKK3 PB1 HTS; binding response (% of control), % at 10 µM; 1.8% of 5,900 active; AID 1894;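 active = binding response below 72% of control, or above a set upper limit, though filed actives all read lower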;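 note: lower values mean stronger disruption of MEK5 binding to MEKK3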
Each line names hits and unclear results; the compound was inactive in the other large screens (follow-up assays come after a bar, where shown); [ ] = dose if it differs, or a comment.

Cc1oc2ccc(O)cc2c1C(=O)OC(C)C	MEKK3 PB1 HTS 80.0[inhibitor] | MEKK2wt confirm inactive | MEKK2mut-MEK5 inactive | MEKK3 confirm inactive
COc1cc(-c2nnc3n2CCCCC3)cc(OC)c1OC	none (no result: ABCG2 inh, ABCB1 inh)
Cc1cccc(NC(=S)N/N=C/c2ccc([N+](=O)[O-])s2)c1	MEKK2wt PB1 HTS 50[inhibitor] | MEKK2wt confirm inactive | MEKK2mut-MEK5 inactive | MEKK3 confirm inactive
COC(=O)c1c(NC(=O)c2ccc(OC(C)C)cc2)sc2c1CC(C)(C)NC2(C)C	MEKK2wt PB1 HTS 173.0 | MEKK2wt confirm inactive | MEKK2mut-MEK5 inactive | MEKK3 confirm inactive
CCOC(=O)C(=NC(C)C)NNc1cc(Cl)ccc1Cl	MEKK3 PB1 HTS 141.0 | MEKK2wt confirm inactive | MEKK2mut-MEK5 inactive | MEKK3 confirm inactive
CCCCc1c(O)nc2sc3cc(OC)ccc3n2c1=O	none
Cc1ccc2c(c1)C1CC(C)(O2)N(c2cccc(C(=O)N3CCN(c4ccccn4)CC3)c2)C(=O)N1 (configuration not stated)	none (no result: ABCG2 inh, ABCB1 inh)
O=C(Nc1ccc(S(=O)(=O)Nc2ncccn2)cc1)C(F)(F)F	none (no result: ABCG2 inh, ABCB1 inh)
CCn1c(SCC(=O)OC)nnc1-c1c[nH]c2ccccc12	MEKK3 PB1 HTS 129 (no result: ABCG2 inh, ABCB1 inh) | MEKK2wt confirm inactive | MEKK2mut-MEK5 inactive | MEKK3 confirm inactive
NS(=O)(=O)c1ccc(CCNC(=O)COC(=O)C2CCC2)cc1	none (no result: ABCG2 inh, ABCB1 inh)
CCN1CCN(C(=O)CN(CC)S(=O)(=O)c2ccc3ccccc3c2)CC1	none (no result: ABCG2 inh, ABCB1 inh)
Cc1c2oc3c(C)ccc(C(=O)N[C@@H]4C(=O)N[C@H](C(C)C)C(=O)N5CCC[C@H]5C(=O)N(C)CC(=O)N(C)[C@@H](C(C)C)C(=O)O[C@@H]4C)c3nc-2c(C(=O)N[C@@H]2C(=O)N[C@H](C(C)C)C(=O)N3CCC[C@H]3C(=O)N(C)CC(=O)N(C)[C@@H](C(C)C)C(=O)O[C@@H]2C)c(N)c1=O	none (no result: ABCG2 inh, MEKK2 mut-MEK5, ABCB1 inh)
Cc1ccc(NC(=O)C(=O)NCCc2c[nH]c3ccccc23)c(C)c1	none
Cc1cc(C(=O)N/N=C/c2cc(Br)c(Br)o2)n[nH]1	none (no result: ABCG2 inh, ABCB1 inh)
O=C(/C=C/c1ccccc1)N1CCN(C(=O)c2ccco2)CC1	MEKK3 PB1 HTS 69.0[inhibitor] | MEKK2wt confirm inactive | MEKK2mut-MEK5 inactive | MEKK3 confirm inactive
O=C(NCc1ccccc1)c1ccc(N2C(=O)C3CCCCC3C2=O)cc1 (configuration not stated)	MEKK3 PB1 HTS 142 | MEKK2wt confirm inactive | MEKK2mut-MEK5 inactive | MEKK3 confirm inactive
COc1ccc(NC(=O)CN(C)C(=O)C23CC4CC(CC(C4)C2)C3)cc1	none (no result: ABCG2 inh, ABCB1 inh)
O=C(CCSCc1ccc(Cl)cc1)NC1CCCC1	MEKK3 PB1 HTS 151 | MEKK2wt confirm inactive | MEKK2mut-MEK5 inactive | MEKK3 confirm inactive
COc1ccc(C2=NO[C@@H]3[C@@H]4C[C@@H]([C@H]5C(=O)N(C)C(=O)[C@@H]45)[C@H]23)cc1	MEKK3 PB1 HTS 153 | MEKK2wt confirm inactive | MEKK2mut-MEK5 inactive | MEKK3 confirm inactive
CCN1CCN(c2cc(C)c3cc(NC(=O)CCC(=O)Nc4ccc(OC)c(OC)c4)ccc3n2)CC1	none (no result: ABCG2 inh, ABCB1 inh)
CCOc1ccc(Oc2c(/C=N/NC(C)=O)c(C)nn2-c2ccccc2)cc1	none
OC(CN1CCCCC1)Cn1c2ccc(Cl)cc2c2cc(Cl)ccc21 (configuration not stated)	MEKK2 mut-MEK5 48.0, MEKK2wt PB1 HTS 203.0 (no result: ABCG2 inh, ABCB1 inh) | MEKK2wt confirm inactive | MEKK2mut-MEK5 inactive | MEKK3 confirm inactive
CCCCC1(CC(=O)OC)C(=O)N(c2ccccc2)N(c2ccccc2)C1=O	MEKK3 PB1 HTS 138 | MEKK2wt confirm inactive | MEKK2mut-MEK5 inactive | MEKK3 confirm inactive
O=C(NNS(=O)(=O)c1ccccc1)c1cccc([N+](=O)[O-])c1	none (no result: ABCG2 inh, ABCB1 inh)
CCOC(=O)c1nc2ccccc2nc1C	MEKK3 PB1 HTS 143.0 | MEKK2wt confirm inactive | MEKK2mut-MEK5 inactive | MEKK3 confirm inactive
Cc1nc2ccccc2c2oc(C(=O)N3CCC(N4CCCCC4)CC3)cc12	MEKK2 mut-MEK5 26.0, MEKK2wt PB1 HTS 138.0 | MEKK2wt confirm inactive | MEKK2mut-MEK5 inactive | MEKK3 confirm inactive
S=C(NC1CCCCC1)N1CCN(Cc2ccccc2)CC1	MEKK3 PB1 HTS 143 | MEKK2wt confirm inactive | MEKK2mut-MEK5 inactive | MEKK3 confirm inactive
CC1(C)CC[C@]2(C(=O)O)CC[C@]3(C)C(=CC[C@@H]4[C@@]5(C)CC[C@H](O)C(C)(C)[C@@H]5CC[C@]43C)[C@@H]2C1	MEKK2wt PB1 HTS 150 (no result: ABCG2 inh, ABCB1 inh) | MEKK2wt confirm inactive | MEKK2mut-MEK5 inactive | MEKK3 confirm inactive
CCC(C)C(NC(=O)C1CCC(C)CC1)C(=O)Nc1ccc(OC)cc1 (configuration not stated)	none (no result: ABCG2 inh, ABCB1 inh)
O=C(CSc1ccc2nnc(-c3ccncc3)n2n1)Nc1nccs1	none
CCCC(c1nnnn1CCOC)N1CCN(Cc2ccccc2)CC1 (configuration not stated)	none
CN(C)S(=O)(=O)c1cccc(NC(=O)c2cc(-c3cccs3)nn2-c2ccccc2)c1	MEKK3 PB1 HTS 142 | MEKK2wt confirm inactive | MEKK2mut-MEK5 inactive | MEKK3 confirm inactive
O=C(CCSCc1ccc(Cl)cc1)NCCc1ccccc1	MEKK3 PB1 HTS 142 | MEKK2wt confirm inactive | MEKK2mut-MEK5 inactive | MEKK3 confirm inactive
COc1cccc(NC(=O)CCc2c(C)nc3nc(CNC(=O)c4cccc(F)c4)nn3c2C)c1	none (no result: ABCG2 inh, ABCB1 inh)
COc1ccc(CN2CCNC(=O)C2CC(=O)NCc2cnn(C)c2)cc1OC (configuration not stated)	none
COc1ccc(CNCCc2ccc(Cl)cc2)cc1OCc1ccccc1	MEKK2wt PB1 HTS 2.0[inhibitor], MEKK3 PB1 HTS 2.0[inhibitor] | MEKK2wt confirm inactive | MEKK2mut-MEK5 inactive | MEKK3 confirm inactive
Cc1ccsc1C1Nc2ccccc2-c2nc3ccccc3n21 (configuration not stated)	none
CCC[C@H]1COCCS(=O)(=O)N1Cc1ccc(Br)cc1	none (no result: ABCG2 inh, ABCB1 inh)
Cc1onc(C(=O)NC2CCCCC2)c1[N+](=O)[O-]	none (no result: ABCG2 inh, ABCB1 inh)
COc1ccc(CNCCc2ccccc2)cc1OCC(N)=O	none
Cc1cccc(S(=O)(=O)NC(Cc2c[nH]c3ccccc23)C(=O)O)c1 (configuration not stated)	MEKK3 PB1 HTS 131 | MEKK2wt confirm inactive | MEKK2mut-MEK5 inactive | MEKK3 confirm inactive
CS(=O)(=O)N1N=C(c2cccs2)CC1c1ccc(F)cc1 (configuration not stated)	MEKK2wt PB1 HTS 22[inhibitor] (no result: ABCG2 inh, ABCB1 inh) | MEKK2wt confirm inactive | MEKK2mut-MEK5 inactive | MEKK3 confirm inactive
O=c1c2ccccc2nc(/C=C/c2c[nH]c3ccccc23)n1-c1ccc([N+](=O)[O-])cc1	MEKK3 PB1 HTS 75.0[inhibitor] | MEKK2wt confirm inactive | MEKK2mut-MEK5 inactive | MEKK3 confirm inactive
